The text below walks through data of ChEMBL document CHEMBL2029237, “Melanin-concentrating hormone receptor 1 antagonists. Synthesis and structure-activity relationships of novel 3-(aminomethyl)quinolines” (J Med Chem, 2012).

The structures appear in SMILES notation. pIC50: −log10 of the molar value. ≈ marks a conversion by molar mass, not a printed value. Bounds are passed on as bounds.

For orientation: pIC50 means the IC50 on a negative log10 scale, so that one unit is a factor of ten. What is called solubility is how much of the substance goes into solution per volume. Read a low solubility as a poorly soluble substance. Usually inhibition in vivo stands for the drop in the measured response relative to a control, in per cent.

The target in one data set is T1, Melanin-concentrating hormone receptor 1 (Homo sapiens, UniProt Q99705). Kind of data set: Displacement of [125I]MCH from human MCHR1 expressed in CHO cells after 1 hr by scintillation counting. It is filed as cell-based.
T1 sequence (Q99705 whole entry): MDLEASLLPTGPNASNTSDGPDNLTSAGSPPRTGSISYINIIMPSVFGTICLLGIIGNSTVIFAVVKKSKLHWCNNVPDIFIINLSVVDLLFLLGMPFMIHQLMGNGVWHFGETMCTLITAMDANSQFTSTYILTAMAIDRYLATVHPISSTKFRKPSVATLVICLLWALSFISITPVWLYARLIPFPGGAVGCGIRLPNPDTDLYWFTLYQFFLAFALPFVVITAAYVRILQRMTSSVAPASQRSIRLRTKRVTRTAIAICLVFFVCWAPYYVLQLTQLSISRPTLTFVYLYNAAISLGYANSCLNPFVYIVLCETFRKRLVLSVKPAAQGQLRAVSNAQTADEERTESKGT
Conditions: not given
The procedure, abridged:
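CHO cell membranes stably expressing human or rat MCHR1 incubated 1 h at room temperature with [125I]MCH(4−19) and compound at various concentrations. Filtration through GF/C glass filters, bound radioactivity counted by scintillation. IC50 from one experiment in duplicate.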
Take `Cc1c(NC(=O)c2ccc(-c3ccc(Cl)cc3)cc2)ccc2cc(CN3CCCC3)cnc12`: the pIC50 was 9.44.

As for `COc1ccc(-c2ccc(C(=O)Nc3ccc4cc(CN5CCCC5)cnc4c3)cn2)cc1`, the pIC50 was 7.59.

For the molecule `O=C(Nc1ccc2cc(CN3CCCC3)cnc2c1)c1ccc(-c2ccccc2)nc1`, the pIC50 was 7.14.

As for `O=C(Nc1ccc2c(c1)OCC(CN1CCCC1)=C2)c1ccc(-c2ccc(F)cc2)cc1`, the pIC50 is 9.04.

In turn, `COc1c(NC(=O)c2ccc(-c3ccc(F)cc3)cc2)ccc2cc(CN3CCCC3)cnc12` had a pIC50 of 6.96.

Turning to `O=C(Nc1ccc2cc(CN3CCCC3)cnc2c1)c1ccc(-c2ccc(F)cc2)nc1`, the pIC50 is 7.60.

Turning to `Cc1ccc(-c2ccc(C(=O)Nc3ccc4cc(CN5CCCC5)cnc4c3C)cc2)cc1`, the pIC50 is 9.00.

Take `O=C(Nc1ccc2cc(CN3CCCC3)cnc2c1)c1ccc(-c2ccc(F)cc2)cc1`: the pIC50 was 8.55.

As to `CCc1c(NC(=O)c2ccc(-c3ccc(F)cc3)cc2)ccc2cc(CN3CCCC3)cnc12`, the pIC50 was 7.00.

The molecule `O=C(Nc1cc2ncc(CN3CCCC3)cc2cc1F)c1ccc(-c2ccc(F)cc2)cc1` showed a pIC50 of 8.85.

Turning to `O=C(Nc1ccc2cc(CN3CCCC3)cnc2c1)c1ccc(-c2ccccc2)cc1`, the pIC50 was 7.89.

Take `COc1ccc(C2CCN(C(=O)Nc3ccc4cc(CN5CCCC5)cnc4c3)CC2)cc1`: the negative-log IC50 (pIC50) was 7.32.

For the molecule `O=C(Nc1ccc2cc(CN3CCCC3)cnc2c1)N1CCC(c2ccc(F)cc2)CC1`, the pIC50 is 7.46.

For the molecule `O=C(Nc1ccc2cc(CN3CCCC3)cnc2c1F)c1ccc(-c2ccc(F)cc2)cc1`, the negative-log IC50 (pIC50) is 9.04.

A further data set deals with T1, Melanin-concentrating hormone receptor 1. The data set can be described thus: Antagonist activity at human MCHR1 expressed in CHO cells assessed as inhibition of MCH-induced [3H]arachidonic acid release […] by liquid scintillation counting. The note with it: in the assay text read “45 mins” for “16 hrs”. It is filed as functional, cell-based. The procedure, abridged: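 Human MCHR1-CHO cells seeded at 50 000/well, cultured 1 day, then loaded with [3H]arachidonic acid (0.2 μCi/well) for 16 h. Washed with DMEM containing 20 mM HEPES pH 7.4 and 0.2% BSA. Compound preincubated 30 min at 37 °C, MCH added, 45 min incubation, medium radioactivity by liquid scintillation.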
As for `O=C(Nc1ccc2c(c1)CCC(CN1CCCC1)=C2)c1ccc(-c2ccc(F)cc2)cc1`, the pIC50 was 7.77.

On to `Cc1c(NC(=O)c2ccc(-c3ccc(Cl)cc3)cc2)ccc2cc(CN3CCCC3)cnc12`, for which the pIC50 was 8.12.

Turning to `O=C(Nc1ccc2c(c1)OCC(CN1CCCC1)=C2)c1ccc(-c2ccc(F)cc2)cc1`, the pIC50 is 8.00.

Consider `Cc1ccc(-c2ccc(C(=O)Nc3ccc4cc(CN5CCCC5)cnc4c3C)cc2)cc1`, for which the negative logarithm of the IC50 (pIC50) is 7.96.

For `O=C(Nc1ccc2cc(CN3CCCC3)cnc2c1)c1ccc(-c2ccc(F)cc2)cc1`, the pIC50 was 8.04.

Turning to `O=C(Nc1cc2ncc(CN3CCCC3)cc2cc1F)c1ccc(-c2ccc(F)cc2)cc1`, the negative logarithm of the IC50 (pIC50) was 8.08.

As to `O=C(Nc1ccc2cc(CN3CCCC3)cnc2c1F)c1ccc(-c2ccc(F)cc2)cc1`, the pIC50 was 8.64.

Another data set concerns the target T2, 5-hydroxytryptamine receptor 2C (Homo sapiens, UniProt P28335).
T2 sequence (P28335 whole entry): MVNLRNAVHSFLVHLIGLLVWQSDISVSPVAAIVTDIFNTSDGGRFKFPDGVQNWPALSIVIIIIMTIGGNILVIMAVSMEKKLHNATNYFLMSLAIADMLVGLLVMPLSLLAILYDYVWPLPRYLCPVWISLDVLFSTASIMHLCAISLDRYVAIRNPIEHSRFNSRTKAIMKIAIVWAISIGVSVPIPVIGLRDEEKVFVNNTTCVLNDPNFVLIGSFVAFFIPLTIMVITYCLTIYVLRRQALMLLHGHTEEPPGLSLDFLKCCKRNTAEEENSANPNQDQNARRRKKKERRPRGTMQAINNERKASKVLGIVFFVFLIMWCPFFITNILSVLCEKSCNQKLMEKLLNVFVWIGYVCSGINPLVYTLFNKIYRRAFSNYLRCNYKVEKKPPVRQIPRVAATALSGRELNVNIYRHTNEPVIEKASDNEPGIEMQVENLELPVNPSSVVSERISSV
Kind of data set: Displacement of [3H]mesulergine from human 5HT2C receptor expressed in CHO cells after 1 hr by scintillation counting. It is filed as cell-based.
Conditions: not given
The procedure, abridged: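 Membranes from CHO cells stably expressing human 5-HT2c incubated 1 h at room temperature with [3H]mesulergine and compound at various concentrations. Terminated by GF/C filtration, filter radioactivity counted by scintillation. IC50 from one experiment in duplicate.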
(Loss of bound radioactivity is the signal in a displacement assay; it reports binding, not function.)
As for `O=C(Nc1ccc2c(c1)CCC(CN1CCCC1)=C2)c1ccc(-c2ccc(F)cc2)cc1`, the pIC50 is 9.28.

`Cc1c(NC(=O)c2ccc(-c3ccc(Cl)cc3)cc2)ccc2cc(CN3CCCC3)cnc12` gave a pIC50 of less than 6.00.

Molecule `O=C(Nc1ccc2c(c1)OCC(CN1CCCC1)=C2)c1ccc(-c2ccc(F)cc2)cc1` gave a pIC50 of 8.51.

`O=C(Nc1ccc2cc(CN3CCCC3)cnc2c1)c1ccc(-c2ccc(F)cc2)nc1` gave a pIC50 of 6.08.

`Cc1ccc(-c2ccc(C(=O)Nc3ccc4cc(CN5CCCC5)cnc4c3C)cc2)cc1` gave a pIC50 of 6.27.

As to `O=C(Nc1ccc2cc(CN3CCCC3)cnc2c1)c1ccc(-c2ccc(F)cc2)cc1`, the pIC50 is 6.80.

Molecule `CCc1c(NC(=O)c2ccc(-c3ccc(F)cc3)cc2)ccc2cc(CN3CCCC3)cnc12` gave a pIC50 of less than 6.00.

`O=C(Nc1cc2ncc(CN3CCCC3)cc2cc1F)c1ccc(-c2ccc(F)cc2)cc1` had a pIC50 of 6.55.

On to `O=C(Nc1ccc2cc(CN3CCCC3)cnc2c1)c1ccc(-c2ccccc2)cc1`, for which the pIC50 was 6.51.

Consider `O=C(Nc1ccc2cc(CN3CCCC3)cnc2c1F)c1ccc(-c2ccc(F)cc2)cc1`, for which the pIC50 was 7.11.

System in the next data set: not listed separately
Kind of data set: Solubility of the compound in JP2 solution at 10 mM. It counts as physicochemical.
Conditions: not given
The procedure, abridged: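 The 10 mM DMSO solution of compound was added to JP2 until opalescence appeared.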
`O=C(Nc1ccc2c(c1)CCC(CN1CCCC1)=C2)c1ccc(-c2ccc(F)cc2)cc1` displayed a solubility of less than 0.03 µg/mL.

`O=C(Nc1ccc2c(c1)OCC(CN1CCCC1)=C2)c1ccc(-c2ccc(F)cc2)cc1` had a solubility of 0.17 µg/mL (≈ 0.397 µM).

For the molecule `O=C(Nc1ccc2cc(CN3CCCC3)cnc2c1)c1ccc(-c2ccc(F)cc2)cc1`, the concentration in solution (solubility) came to 1.5 µg/mL (≈ 3.53 µM).

In a further data set the test system is Rattus norvegicus. The data set can be described thus: Antiobesity activity in high-fat diet fed Fischer 344 rat DIO model assessed as inhibition of food intake at 1 mg/kg, po after 6 hrs. The note with it: Fischer 344, 6 h. It is filed as functional. In outline: (§1)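 Male F344/Jcl rats, 52 weeks old, fed high-fat diet from 5 weeks of age, housed singly and acclimated to oral water dosing; grouped by overnight food intake and body weight. Single oral dose at 15:00 as 0.5% methylcellulose suspension, 2 mL/kg, six rats per group; vehicle controls. Cumulative food intake at 6 and 17 h; percent inhibition versus control, mean ± SD.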
As for `CC(C)CC(N(C)C)C1(c2ccc(Cl)cc2)CCC1` (stereo unspecified) [SIBUTRAMINE], the inhibition in vivo at 1 mg/kg turned out to be 34.6%.

Another data set relates to Rattus norvegicus. The data set can be described thus: Antiobesity activity in high-fat diet fed Fischer 344 rat DIO model assessed as inhibition of food intake at 1 mg/kg, po after 17 hrs. It counts as functional. The note with it: Fischer 344, 17 h. The procedure, abridged: as §1
In the case of `CC(C)CC(N(C)C)C1(c2ccc(Cl)cc2)CCC1` (stereo unspecified) [SIBUTRAMINE], the inhibition in vivo at 1 mg/kg was found to be 25.8%.
